Activity and IC50 data for four molecules are collected here from ChEMBL document CHEMBL1157505, “Design and in vitro characterization of highly sst2-selective somatostatin antagonists suitable for radiotargeting” (J Med Chem, 2008).

The structures appear in SMILES notation. Activity calls are given as the source filed them. The calls are words filed in the database; no cut-off is given here.

Assay [1] deals with T1, Somatostatin receptor type 2 (Homo sapiens, UniProt P30874). The experiment in a line: Antagonist activity at T7 epitope tagged human cloned sst2 expressed in HEK293 cells assessed as intracellular calcium release upto 10 uM. Format: functional, cell-based. The essentials:
(§1)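 HEK-sst2 cells seeded on poly-D-lysine, cultured 1 day, loaded with Fluo-4NW dye (assay buffer HBSS/20 mM HEPES, 2.5 mM probenecid) 30 min 37 °C plus 30 min RT. Analogues alone up to 10 μM, or [Tyr3]-octreotide with 100-fold excess analogue; fluorescence (ex 485/em 520 nm) recorded 60 s at RT; percentage of ionomycin (25 μM) maximum over baseline; ≥3 experiments in triplicate.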
(In general: Calcium flux is commonly read through the fluorescence of an indicator in the cells.)

Assay [2] addresses T1, Somatostatin receptor type 2. The experiment in a line: Antagonist activity at T7 epitope tagged human cloned sst2 receptor expressed in HEK293 cells assessed as inhibition of [Tyr3]octreotide-induced receptor internalization upto 10 uM by immunofluorescence-based assay. Format: functional, cell-based. The essentials:
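Immunofluorescence microscopy with sst2-specific antibody R2-88 on HEK-sst2 cells treated 30 min with vehicle, 100 nM [Tyr3]-octreotide, 100 nM [Tyr3]-octreotide plus 100-fold excess (10 μM) analogue, or analogue alone at 10 μM; internalization scored as punctate perinuclear staining.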

For assay [3] the target is unchanged. The experiment in a line: Antagonist activity at T7 epitope tagged human cloned sst2 expressed in HEK293 cells assessed as [Tyr3]octreotide-induced intracellular calcium release upto 10 uM. Format: functional, cell-based. Summed up:
as §1

The target is the same in assay [4]. Kind of assay: Antagonist activity at T7 epitope tagged human cloned sst2 receptor expressed in HEK293 cells assessed as inhibition of [Tyr3]octreotide-induced receptor internalization upto 10 uM. Format: functional, cell-based. The essentials:
(§2)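 Surface T7-tagged sst2 on HEK-sst2 cells labelled with anti-T7 antibody 2 h RT in DMEM-LH, then cells exposed 30 min at 37 °C to analogue (alone up to 10 μM or with [Tyr3]-octreotide), fixed in 3% paraformaldehyde, probed with HRP anti-mouse IgG, ABTS read at OD405; surface receptor as % of untreated; mean ± SEM, three experiments in duplicate.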

Assay [5] has the same target. The experiment in a line: Antagonist activity at T7 epitope tagged human cloned sst2 receptor expressed in HEK293 cells assessed as inhibition of receptor internalization upto 10 uM by ELISA. The format is functional, cell-based. Summed up:
as §2

Assay [6] has as its target Somatostatin receptor type 3 (Homo sapiens, UniProt P32745). Kind of assay: Displacement of [125I][LTT]SRIF28 from human cloned sst3 receptor by autoradiography. (In general: Displacement assays read how much labelled ligand stays bound in the presence of the test substance.)
In assay [7] the target is Somatostatin receptor type 4 (Homo sapiens, UniProt P31391). Kind of assay: Displacement of [125I][LTT]SRIF28 from human cloned sst4 receptor by autoradiography.
Somatostatin receptor type 4, sequence (P31391 whole entry): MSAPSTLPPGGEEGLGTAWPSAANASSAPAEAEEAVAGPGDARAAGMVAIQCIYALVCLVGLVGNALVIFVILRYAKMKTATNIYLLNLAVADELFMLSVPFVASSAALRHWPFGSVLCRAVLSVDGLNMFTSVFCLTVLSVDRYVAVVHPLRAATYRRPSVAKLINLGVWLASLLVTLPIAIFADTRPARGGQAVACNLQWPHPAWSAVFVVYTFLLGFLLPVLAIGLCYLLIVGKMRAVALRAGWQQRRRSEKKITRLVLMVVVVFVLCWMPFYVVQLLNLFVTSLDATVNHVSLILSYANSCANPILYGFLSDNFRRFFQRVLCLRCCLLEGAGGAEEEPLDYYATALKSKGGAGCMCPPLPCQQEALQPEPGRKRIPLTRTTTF
The target of assay [8] is T1, Somatostatin receptor type 2. The experiment in a line: Displacement of [125I][LTT]SRIF28 from human cloned sst2 receptor by autoradiography.
Assay [9] concerns the target Somatostatin receptor type 1 (Homo sapiens, UniProt P30872). Kind of assay: Displacement of [125I][LTT]SRIF28 from human cloned sst1 receptor by autoradiography.
The target of assay [10] is Somatostatin receptor type 5 (Homo sapiens, UniProt P35346). Kind of assay: Displacement of [125I][LTT]SRIF28 from human cloned sst5 receptor by autoradiography.
Somatostatin receptor type 5, sequence (P35346 whole entry): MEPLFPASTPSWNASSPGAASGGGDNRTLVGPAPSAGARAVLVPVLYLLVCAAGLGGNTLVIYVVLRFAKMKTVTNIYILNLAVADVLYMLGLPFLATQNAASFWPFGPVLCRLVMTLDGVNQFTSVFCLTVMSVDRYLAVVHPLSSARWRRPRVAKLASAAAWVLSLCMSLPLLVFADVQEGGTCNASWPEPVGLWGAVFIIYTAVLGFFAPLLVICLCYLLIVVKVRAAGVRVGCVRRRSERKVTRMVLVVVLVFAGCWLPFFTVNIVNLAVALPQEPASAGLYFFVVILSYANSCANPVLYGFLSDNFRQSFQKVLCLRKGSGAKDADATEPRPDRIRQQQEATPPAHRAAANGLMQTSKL

T1 sequence (P30874 whole entry): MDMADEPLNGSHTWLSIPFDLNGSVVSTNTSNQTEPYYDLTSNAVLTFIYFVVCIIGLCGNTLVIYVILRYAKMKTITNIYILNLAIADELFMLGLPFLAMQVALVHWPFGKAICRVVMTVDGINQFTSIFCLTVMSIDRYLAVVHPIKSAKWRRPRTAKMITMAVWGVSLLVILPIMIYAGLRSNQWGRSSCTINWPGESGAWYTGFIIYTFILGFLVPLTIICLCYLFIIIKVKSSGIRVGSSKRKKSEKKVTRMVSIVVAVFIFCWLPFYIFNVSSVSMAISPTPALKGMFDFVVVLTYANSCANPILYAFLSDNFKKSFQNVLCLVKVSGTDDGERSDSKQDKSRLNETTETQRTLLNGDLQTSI
Somatostatin receptor type 1, sequence (P30872 whole entry): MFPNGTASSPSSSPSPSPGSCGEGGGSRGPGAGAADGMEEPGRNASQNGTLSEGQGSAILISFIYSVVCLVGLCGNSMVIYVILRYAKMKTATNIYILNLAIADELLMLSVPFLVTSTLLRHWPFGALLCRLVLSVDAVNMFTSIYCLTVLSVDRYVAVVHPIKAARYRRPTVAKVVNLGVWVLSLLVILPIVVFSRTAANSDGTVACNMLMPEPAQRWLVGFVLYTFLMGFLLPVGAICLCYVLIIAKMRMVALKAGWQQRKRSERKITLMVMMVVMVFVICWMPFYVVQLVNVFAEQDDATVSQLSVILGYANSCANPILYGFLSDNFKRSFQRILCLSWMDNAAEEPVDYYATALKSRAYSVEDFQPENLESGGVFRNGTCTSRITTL
Somatostatin receptor type 3, sequence (P32745 whole entry): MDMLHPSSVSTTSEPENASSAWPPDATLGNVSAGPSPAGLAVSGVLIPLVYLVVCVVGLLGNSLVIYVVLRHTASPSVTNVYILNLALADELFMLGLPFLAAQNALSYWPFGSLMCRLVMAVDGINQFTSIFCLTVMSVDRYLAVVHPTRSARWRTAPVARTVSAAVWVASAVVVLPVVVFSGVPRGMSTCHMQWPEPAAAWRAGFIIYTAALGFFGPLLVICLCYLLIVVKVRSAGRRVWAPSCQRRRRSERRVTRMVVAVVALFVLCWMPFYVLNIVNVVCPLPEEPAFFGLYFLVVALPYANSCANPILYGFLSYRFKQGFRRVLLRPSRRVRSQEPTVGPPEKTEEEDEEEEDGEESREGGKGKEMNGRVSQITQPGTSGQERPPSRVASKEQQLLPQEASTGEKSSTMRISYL

On to `C[C@@H](O)[C@@H]1NC(=O)[C@H](CCCCN)NC(=O)[C@@H](Cc2ccc(NC(N)=O)cc2)NC(=O)[C@H](Cc2ccc(O)cc2)NC(=O)[C@H](NC(=O)[C@@H](Cc2ccc([N+](=O)[O-])cc2)NC(=O)CN2CCN(CC(=O)O)CCN(CC(=O)O)CCN(CC(=O)O)CC2)CSSC[C@@H](C(=O)N[C@H](Cc2ccc(O)cc2)C(N)=O)NC1=O`, for which the outcome in assay [1] was inactive. The outcome in assay [2], in assay [3] and in assay [4] was Active.
In the case of `C[C@@H](O)[C@@H]1NC(=O)[C@H](CCCCN)NC(=O)[C@@H](Cc2ccc(NC(N)=O)cc2)NC(=O)[C@H](Cc2ccc(NC(=O)[C@@H]3CC(=O)NC(=O)N3)cc2)NC(=O)[C@H](NC(=O)[C@@H](Cc2ccc(Cl)cc2)NC(=O)CN2CCN(CC(=O)O)CCN(CC(=O)O)CCN(CC(=O)O)CC2)CSSC[C@@H](C(=O)N[C@H](Cc2ccc(O)cc2)C(N)=O)NC1=O`, the outcome in [1] was inactive. In addition, the outcome in [2], in assay [3] and in [4] was Active.
Turning to `C[C@@H](O)[C@@H]1NC(=O)[C@H](CCCCN)NC(=O)[C@@H](Cc2c[nH]c3ccccc23)NC(=O)[C@H](Cc2ccc(O)c(I)c2)NC(=O)[C@H](NC(=O)[C@@H](Cc2ccc([N+](=O)[O-])cc2)NC(=O)CN2CCN(CC(=O)O)CCN(CC(=O)O)CCN(CC(=O)O)CC2)CSSC[C@@H](C(=O)N[C@H](Cc2ccc(O)cc2)C(N)=O)NC1=O`, the result in assay [1] and in [5] was inactive. The result in assay [2], in [3] and in assay [4] was Active.
In general, IC50 refers to the concentration needed to halve the response being measured. Read a high IC50 as a need for much substance. Consider `C[C@@H](O)[C@@H]1NC(=O)[C@H](CCCCN)NC(=O)[C@@H](Cc2ccc(NC(N)=O)cc2)NC(=O)[C@H](Cc2ccc(NC(=O)[C@@H]3CC(=O)NC(=O)N3)cc2)NC(=O)[C@H](NC(=O)[C@H](Cc2ccc(Cl)cc2)NC(=O)CN2CCN(CC(=O)O)CCN(CC(=O)O)CCN(CC(=O)O)CC2)CSSC[C@@H](C(=O)N[C@@H](Cc2ccc3ccccc3c2)C(N)=O)NC1=O`, for which the IC50 in assay [6] was above 1000 nM; in assay [7], above 1000 nM; in assay [8], 1.7 nM; in assay [9], above 1000 nM; in assay [10], above 1000 nM.
